Series [1] has as its target T1, Polyunsaturated fatty acid 5-lipoxygenase (Homo sapiens, UniProt P09917).
T1 sequence (P09917 whole entry): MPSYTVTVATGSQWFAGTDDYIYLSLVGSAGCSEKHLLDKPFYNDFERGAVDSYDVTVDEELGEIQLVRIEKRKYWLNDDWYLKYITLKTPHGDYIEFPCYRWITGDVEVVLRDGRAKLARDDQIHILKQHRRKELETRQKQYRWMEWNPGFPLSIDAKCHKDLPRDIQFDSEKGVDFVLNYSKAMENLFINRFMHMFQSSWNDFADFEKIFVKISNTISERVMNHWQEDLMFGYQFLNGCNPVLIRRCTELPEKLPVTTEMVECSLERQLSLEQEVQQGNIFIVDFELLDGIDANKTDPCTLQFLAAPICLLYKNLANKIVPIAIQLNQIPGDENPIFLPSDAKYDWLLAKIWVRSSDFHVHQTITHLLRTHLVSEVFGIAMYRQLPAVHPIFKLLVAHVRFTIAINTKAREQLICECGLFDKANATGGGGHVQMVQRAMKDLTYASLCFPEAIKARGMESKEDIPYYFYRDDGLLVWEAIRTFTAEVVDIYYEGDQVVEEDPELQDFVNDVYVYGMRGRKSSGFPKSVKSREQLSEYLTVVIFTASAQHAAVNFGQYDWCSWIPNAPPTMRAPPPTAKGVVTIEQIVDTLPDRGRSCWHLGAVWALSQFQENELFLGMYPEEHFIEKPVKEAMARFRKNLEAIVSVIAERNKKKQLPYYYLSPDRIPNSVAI
Description: Inhibition of human recombinant 5-LO expressed in Escherichia coli MV1190 using arachidonic acid as substrate preincubated for 10 mins followed by substrate addition measured after 10 mins by RP-HPLC analysis. Put shortly:
(§1)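 Human 5-LO expressed in E. coli MV1190, partially purified on ATP-agarose, diluted in PBS with 1 mM EDTA and 1 mM ATP. Held 10 min at 4 °C with compound, warmed 30 s to 37 °C, started with 2 mM CaCl2 plus 20 μM AA. Run 10 min at 37 °C, stopped with methanol. LTB4 trans-isomers and 5-H(p)ETE measured by RP-HPLC. IC50 from 4–5 concentrations; n = 3–4.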

Series [2] concerns the target T1, Polyunsaturated fatty acid 5-lipoxygenase. Description: Inhibition of 5-LO in human peripheral blood neutrophils using arachidonic acid as substrate preincubated for 15 mins followed by substrate addition measured after 10 mins in presence of Ca2+ ionophore A23187 by RP-HPLC analysis.
The target in series [3] is T2, Prostaglandin E synthase (Homo sapiens, UniProt O14684).
T2 sequence (O14684 whole entry): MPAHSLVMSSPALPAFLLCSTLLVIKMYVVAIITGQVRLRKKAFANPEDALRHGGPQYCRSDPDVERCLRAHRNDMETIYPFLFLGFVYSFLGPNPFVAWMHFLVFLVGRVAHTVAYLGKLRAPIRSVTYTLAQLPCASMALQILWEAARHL
Description: Inhibition of human A549 cell microsomal membrane-derived mPGES-1 assessed as reduction in conversion of PGH2 to PGE2 preincubated for 15 mins followed by PGH2 addition measured after 1 min by RP-HPLC analysis. The series is classed as cell-based.

Series [4] concerns Neutrophil. Description: Cytotoxicity against human neutrophils assessed as reduction in cell viability up to 10 uM up to 30 mins by light microscopic and trypan blue exclusion assay. Particulars: 0.5 h. Format: cell-based. Put shortly:
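Isolated human blood neutrophils (dextran sedimentation, Nycoprep, hypotonic lysis) in PBS pH 7.4 with 1 mg/mL glucose and 1 mM CaCl2. Compounds tested up to 10 μM for 30 min. Viability scored by light microscopy with trypan blue exclusion.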

For series [5], the target named is T3, Polyunsaturated fatty acid 5-lipoxygenase (Homo sapiens) (UniProt P09917).
T3 sequence (whole entry): T1 sequence (P09917 whole entry)
Description: Inhibition of human recombinant 5-LO expressed in Escherichia coli MV1190 assessed as residual activity at 10 uM using arachidonic acid as substrate preincubated for 10 mins followed by substrate addition measured after 10 mins by RP-HPLC analysis relative to control. Put shortly: as §1

The test system of series [6] is Mus musculus. Description: Anti inflammatory activity in CD-1 mouse assessed as reduction in zymosan-induced LTC4 by measuring LTC4 level in peritoneal exudates at 10 mg/kg, ip preincubated for 30 mins followed by zymosan addition measured after 30 mins by enzyme immunoassay (reference value: 92.2 +/- 12.8 ng/ml). The series is classed as functional.
Series [7] has as its system Mus musculus. Description: Anti inflammatory activity in CD-1 mouse assessed as reduction in zymosan-induced PGE2 by measuring PGE2 level in peritoneal exudates at 5 mg/kg, ip preincubated for 30 mins followed by zymosan addition measured after 30 mins by enzyme immunoassay (reference value: 10.5 +/- 1.34 ng/ml). Format: functional.
In series [8] the test system is Mus musculus. Description: Anti inflammatory in CD-1 mouse assessed as reduction in zymosan-induced inflammatory cell infiltration by measuring inflammatory cell level in peritoneal exudates at 5 mg/kg, ip preincubated for 30 mins followed by zymosan addition measured after 4 hrs […] (reference value: 7.3 +/- 0.72 10^6). Format: functional.
The target of series [9] is T3, Polyunsaturated fatty acid 5-lipoxygenase (Homo sapiens). Description: Competitive inhibition of human recombinant 5-LO expressed in Escherichia coli MV1190 using different concentration of arachidonic acid as substrate preincubated for 15 mins followed by substrate addition measured after 10 mins by RP-HPLC analysis. Particulars: in the assay text read “preincubated for 10 mins” for “preincubated for 15 mins”. Put shortly:
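Semipurified recombinant human 5-LO assayed in the cell-free format with CaCl2 and varying AA concentrations, products measured by RP-HPLC. Representative experiment of three independent runs.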

Series [10] has as its system Mus musculus. Description: Anti inflammatory activity in CD-1 mouse assessed as reduction in zymosan-induced PGE2 by measuring PGE2 level in peritoneal exudates at 10 mg/kg, ip preincubated for 30 mins followed by zymosan addition measured after 30 mins by enzyme immunoassay (reference value: 10.5 +/- 1.34 ng/ml). Format: functional.
Series [11] concerns Mus musculus. Description: Anti inflammatory in CD-1 mouse assessed as reduction in zymosan-induced inflammatory cell infiltration by measuring inflammatory cell level in peritoneal exudates at 10 mg/kg, ip preincubated for 30 mins followed by zymosan addition measured after 4 hrs […] (reference value: 7.3 +/- 0.72 10^6). Format: functional.
The subject of series [12] is Mus musculus. Description: Anti inflammatory activity in CD-1 mouse assessed as reduction in zymosan-induced LTC4 level in peritoneal exudates at 10 mg/kg, ip preincubated for 30 mins followed by zymosan addition measured after 30 mins by enzyme immunoassay relative to control. Set-up: scale not given: the % may be the effect or the level left. Format: functional.
The test system of series [13] is Mus musculus. Description: Anti inflammatory in CD-1 mouse assessed as reduction in zymosan-induced inflammatory cell infiltration level in peritoneal exudates at 10 mg/kg, ip preincubated for 30 mins followed by zymosan addition measured after 4 hr relative to control. Format: functional. The arrangement: scale not given: the % may be the effect or the level left.

Series [14] has as its target T3, Polyunsaturated fatty acid 5-lipoxygenase (Homo sapiens). Description: Reversible inhibition of human recombinant 5-LO expressed in Escherichia coli MV1190 using arachidonic acid as substrate preincubated for 15 mins followed by 10 fold dilution measured after 10 mins by RP-HPLC analysis. Put shortly:
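Semipurified recombinant human 5-LO in the cell-free assay (2 mM CaCl2, 20 μM AA, 10 min at 37 °C, RP-HPLC read-out). Reversibility tested by wash-out using 10-fold dilution. Means ± SEM, n = 3–4.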

Activity calls are given as the source filed them. No cut-off for these calls is given here.

Turning to `CC(=O)c1c(O)cc(O)c(C(CC(C)C)c2c(O)cc(O)c(C(C)=O)c2O)c1O`, the IC50 in series [1] was 1700 nM; in series [2], 6.3 µM; in [3], 1000 nM. Besides, the Activity result in [4] is “Non-Toxic”; in series [5] it was < 50%.

For `CC(c1cc2ccccc2s1)N(O)C(N)=O` (configuration not stated) [ZILEUTON], the Activity in series [6] was found to be 65 ng/mL.

`COc1c(CC=C(C)C)c(O)c(C(CC(C)C)c2c(O)c3c(c(C(C)=O)c2O)OC(C(C)(C)O)C3)c(O)c1C(C)=O` (configuration not stated): the values for the IC50 in series [1], in [2] and in series [3] were > 10000 nM, 4.5 µM and 1100 nM, respectively. The Activity result was “Non-Toxic” in series [4] and < 50% in series [5].

Turning to `CC(=O)c1c(O)cc(O)c(CC=C(C)C)c1O`, the IC50 in [3] is > 10000 nM. Moreover, the Activity result in series [4] is reported as “Non-Toxic”.

Consider `COc1ccc2c(c1)c(CC(=O)O)c(C)n2C(=O)c1ccc(Cl)cc1` [INDOMETHACIN], for which the Activity in series [7] is 3.52 ng/mL; in [8], 2.08 ×10⁶ No_unit.

Take `COc1c(CC=C(C)C)c(O)c(C(CC(C)C)c2c(O)c3c(c(C(C)=O)c2O)OC(C)(C)C(O)C3)c(O)c1C(C)=O` (configuration not stated): the IC50 in series [1] was found to be 7300 nM; in series [2] it was 5.3 µM; in [3], 2700 nM. Further, the Activity result in [4] is “Non-Toxic”; in series [5], < 50%.

In the case of `COc1c(CC=C(C)C)c(O)c(C(CC(C)C)c2c(O)c(CC=C(C)C)c(O)c(C(C)=O)c2O)c(O)c1C(C)=O` (configuration not stated), the half-inhibitory concentration (IC50) in series [1] is 2700 nM; in series [2], 2.3 µM; in [3], 1100 nM. Besides, the values for the Activity result in series [4] and in series [5] were “Non-Toxic” and < 50%, respectively.

For `CC(=O)c1c(O)c(C/C=C(/C)CCC=C(C)C)c(O)c(C(CC(C)C)c2c(O)c(C/C=C(\C)CCC=C(C)C)c(O)c(C(C)=O)c2O)c1O` (configuration not stated), the IC50 in series [1] is 3600 nM; in series [2] it was > 10 µM; in series [3], 5340 nM. Also, the Activity result was “Non-Toxic” in series [4] and < 50% in series [5].

For the compound `CC(=O)c1c(O)cc(O)c(C/C=C(\C)CCC=C(C)C)c1O`, the Activity in series [6] was 57.3 ng/mL; in [10], 11.3 ng/mL; in [11] it was 5 ×10⁶ No_unit; in series [12] it was 38%; in [13], 32%; in series [4], “Non-Toxic”. The Activity in [5] is < 50%. In addition, the inhibition entry in series [9] was “inactive”. The IC50 turned out to be 1000 nM in series [1], 1.4 µM in series [2] and 3500 nM in [3]. Besides, in series [14], the inhibition entry was “Active”.

On to `C=C(C)[C@@H](O)Cc1c(O)c(C(C)=O)c(O)c(C(CC(C)C)c2c(O)c(CC=C(C)C)c(OC)c(C(C)=O)c2O)c1O` (some centres not stated), for which the half-maximal inhibitory concentration (IC50) was found to be 2500 nM in [1], 6.3 µM in series [2] and 1100 nM in series [3]. Besides, the Activity result in series [4] was “Non-Toxic”; in series [5], < 50%.

For `COc1c(CC=C(C)C)c(O)c(C(CC(C)C)c2c(O)c3c(c(C(C)=O)c2O)OC(C)(C)C=C3)c(O)c1C(C)=O` (configuration not stated), the IC50 in series [1] is 6000 nM; in series [2], > 10 µM; in series [3] it was 4200 nM. The Activity result in [4] was “Non-Toxic”; in [5], < 50%.

Consider `CC(=O)c1c(O)c(C(CC(C)C)c2c(O)c3c(c(C(C)=O)c2O)OC(C)(C)C=C3)c(O)c2c1OC(C)(C)C=C2`, for which the values for the IC50 in [1], in series [2] and in series [3] were 2400 nM, > 10 µM and 1200 nM, respectively. For the same compound, the Activity result was “Non-Toxic” in series [4] and < 50% in series [5].

For the compound `C=C(C)C1Cc2c(O)c(C(CC(C)C)c3c(O)c4c(c(C(C)=O)c3O)OC(C(=C)C)C4)c(O)c(C(C)=O)c2O1` (configuration not stated), the IC50 in [1] is > 10000 nM; in series [2], 5 µM; in [3] it was > 10000 nM. The figures for the Activity entry in [4] and in series [5] were “Non-Toxic” and < 50%, respectively.

Take `CC(=O)c1c(O)c(CC=C(C)C)c(O)c(C(CC(C)C)c2c(O)c(CC=C(C)C)c(O)c(C(C)=O)c2O)c1O`: the IC50 in [1] is > 10000 nM; in series [2], > 10 µM; in [3], > 10000 nM. For the same compound, the Activity entry in series [4] was “Non-Toxic”; in series [5], > 50%.

Take `COc1c(CC=C(C)C)c(O)c(C(CC(C)C)c2c(O)c(C(C)=O)c(O)c3c2OC(C(C)(C)O)C3)c(O)c1C(C)=O` (configuration not stated) [ACROFOLIONE A]: the IC50 in series [1] came out at 5300 nM; in [2], 7.3 µM; in series [3], 1300 nM. Moreover, the values for the Activity result in [4] and in [5] were “Non-Toxic” and < 50%, respectively.

Consider `COc1c(CC=C(C)C)c(O)c(C(CC(C)C)c2c(O)c(C(C)=O)c(O)c3c2OC(C)(C)C(O)C3)c(O)c1C(C)=O` (configuration not stated), for which the IC50 amounted to 2000 nM in series [1], 5 µM in [2] and 1900 nM in [3]. Besides, the Activity result in series [4] was “Non-Toxic”; in series [5] it was < 50%.

The values are drawn from ChEMBL document CHEMBL4052610, “Evaluation of Dual 5-Lipoxygenase/Microsomal Prostaglandin E2 Synthase-1 Inhibitory Effect of Natural and Synthetic Acronychia-Type Isoprenylated Acetophenones” (J Nat Prod, 2017).
